Bioassay records deposited in PubChem BioAssay by several laboratories.
Hits are enriched below; roughly 2.9% of the tested compounds scored in any of these assays.
MEKK2 mut-MEK5 – MEK5 binding signal on mutant MEKK2 PB1, primary screen, biochemical, multiplex bead flow cytometry, Alexa488-MEK5 | Alexa488-MEK5 binding to MEKK2 mutant | percent response, % at 10 µM | 290,000 compounds, 0.35% hits | AID 1530, 2009; in the data active = percent response above about 24%, passing the limit was not always enough
Dynein cargo inh – inhibitors of GR-EGFP nuclear translocation, primary screen, dynein cargo transport inhibitor project, imaging, high-content, 3617.4 mouse cells | z-score, hits read low | 220,000 compounds, 0.47% hits | test concentration mostly 20 µM; stimulated with dexamethasone, 1 µM; hits give low values;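 active = plate z-score of nuclear minus cytoplasmic receptor signal below a set negative limit, without overly bright fluorescence or cell loss, cut at about -3.5 in these data, passing the limit was not always enough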;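 note: z-score of nuclear minus cytoplasmic ring GR-EGFP intensity difference per well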
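Schedule: 48 h induction, then 1 h compound, then 30 min agonist, 37 °C. Buffer or medium: tetracycline-free induction medium containing charcoal-stripped FBS. Reagent: 1.0 µM final dexamethasone stimulus. Evaluation: nuclear versus cytoplasmic GR-EGFP signal, averaged per well. Signal: high-content fluorescence imaging after fixation.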
B2AR ag – beta2AR agonists driving receptor internalization, primary screen, cell-based, FAP fluorogen, flow cytometry | Beta-2 adrenergic receptor (Homo sapiens), P07550 | Am2.2-beta2AR cells | response, % (no concentration beside the values) | 340,000 compounds, 0.43% hits | AID 504454, 2011;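 active = response above a set limit, near 3 SD of response in nonfluorescent compounds, cut at about 42% in these data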
Target sequence (P07550 whole entry, looked up): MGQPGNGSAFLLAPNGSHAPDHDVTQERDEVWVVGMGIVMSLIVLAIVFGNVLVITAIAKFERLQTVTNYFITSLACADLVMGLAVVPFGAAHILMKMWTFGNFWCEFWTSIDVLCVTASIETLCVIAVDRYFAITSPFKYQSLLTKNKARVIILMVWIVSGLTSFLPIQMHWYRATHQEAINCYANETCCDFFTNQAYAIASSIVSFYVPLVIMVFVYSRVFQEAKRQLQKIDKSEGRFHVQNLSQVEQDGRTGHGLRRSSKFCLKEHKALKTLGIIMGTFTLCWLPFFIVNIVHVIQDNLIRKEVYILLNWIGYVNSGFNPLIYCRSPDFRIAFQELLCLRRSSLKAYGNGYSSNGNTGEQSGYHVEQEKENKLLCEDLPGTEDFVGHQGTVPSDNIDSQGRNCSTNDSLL
MEKK3 PB1 HTS – modulators of MEKK3-MEK5 PB1 binding, primary screen, biochemical, wildtype MEKK3, multiplex bead flow cytometry, Alexa488-MEK5. Mitogen-activated protein kinase kinase kinase 3 (Homo sapiens), Q99759. binding response (% of control), % at 10 µM. bead-based flow cytometry, Alexa488-MEK5 binding to MEKK3; actives lie on both sides; 0 = blocked by unlabeled MEK5, 100 = vehicle. 290,000 compounds, 1.4% hits. AID 1529, 2009;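 active = binding response more than 3 SD above or below the average of its plate-row segment, actives on both sides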;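 note: Alexa488 bead fluorescence after subtracting the streptavidin-only scavenger bead signal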
ATG4B inh – ATG4B protease inhibitors, primary screen, biochemical, fluorescence, uHTS; Cysteine protease ATG4B (Homo sapiens), Q9Y4P1; ATG4B cleavage of LC3-PLA2, NBD-HPC fluorescence, 1 h; inhibition, % at 8.33 µM; 340,000 compounds, 0.51% hits; in the data active = inhibition above about 40%
MEKK2 WT-MEK5 – modulators of MEK5 binding to wildtype MEKK2, primary screen, biochemical, multiplex bead flow cytometry, Alexa488-MEK5 | binding response (% of control), % at 10 µM | 290,000 compounds, 1.1% hits | Alexa488-MEK5 binding to MEKK2 WT; actives lie on both sides | Mitogen-activated protein kinase kinase kinase 2 (Homo sapiens), Q9Y2U5 | AID 1531, 2009; in the data active = binding response below about 67% or above about 130%
MEKK2wt confirm – modulators of MEK5 binding to wildtype MEKK2, confirmation, biochemical, single concentration, multiplex bead flow cytometry. shares compounds with MEKK3 PB1 HTS. Alexa488-MEK5 binding to MEKK2 WT; actives lie on both sides. binding response (% of control), % at 10 µM. 5,900 compounds, 2.4% hits. AID 1892, 2009; in the data active = binding response below about 16% or above about 210%; inactive = in between
MEKK2mut-MEK5 – mutant MEKK2 PB1-MEK5 binding signal retest – biochemical, single concentration, multiplex bead flow cytometry, confirmation; 5,900 compounds, 2% hits; Alexa488-MEK5 binding to MEKK2 mutant; shares compounds with MEKK3 PB1 HTS; AID 1893, 2009; percent response, % at 10 µM; in the data active = percent response mostly above about 71%, no sharp cut-off; inactive = mostly below about 38%;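 note: higher means compound restores mutant binding toward wildtype level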
MEKK3 confirm – MEKK3 wild-type PB1 binding to MEK5, inhibitors, confirmation, biochemical, bead multiplex flow cytometry, single concentration, wildtype; shares compounds with MEKK3 PB1 HTS; binding response (% of control), % at 10 µM; Alexa488-MEK5 binding to MEKK3; hits give low values; AID 1894, 2009; 5,900 compounds, 1.8% hits;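 active = binding response below 72% of control, or above a set upper limit, though filed actives all read lower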;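 note: 100% = DMSO only wells and 0% = binding blocked by excess unlabeled MEK5; lower values mean stronger disruption of MEK5 binding to MEKK3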
Starred values were filed as active, the others as inactive; . = no result shown; [ ] = dose if it differs, or a comment.

SMILES	MEKK2 mut-MEK5	Dynein cargo inh	B2AR ag	MEKK3 PB1 HTS	ATG4B inh	MEKK2 WT-MEK5	MEKK2wt confirm	MEKK2mut-MEK5	MEKK3 confirm
COc1ccc(/C=N/NC(=O)CCc2c(C)n[nH]c2C)cc1OC	-9	-0.13	0	97	-16	93	.	.	.
N#Cc1ccc(NC(=O)Nc2ccc(Oc3ccc(NC(=O)Nc4ccc(C#N)cc4)cc3)cc2)cc1	42	-0.13	4	106	0	150*	141	16	101
COc1ccccc1N(Cc1ccccc1)S(=O)(=O)c1cccc(C(=O)NC2CC(C)(C)NC(C)(C)C2)c1	.	.	21	.	7	.	.	.	.
O=S(=O)(c1ccc(C(F)(F)F)cc1)N1CCCN(c2ccc(C(F)(F)F)cn2)CC1	-26	0.75	1	47*[inhibitor]	-5	46*[inhibitor]	104	4	107
Cn1c(O)c(N=NC(=O)c2cc(-c3cccs3)nc3ccccc23)c2ccccc21	1	0.41	-9	130*	6	100	99	0	105
CN(CC(=O)NCc1ccco1)CC(=O)Nc1c(Cl)cccc1Cl	.	.	-4	.	5	.	.	.	.
C/C(=C/C(=O)N1CCc2ccccc21)C(=O)O	4	0.52	-7	145*	-9	117	98	2	101
COc1ccc(C(=O)N[C@H](C(=O)Nc2nc3ccccc3[nH]2)C(C)C)cc1	2	1.3	-7	103	-8	104	.	.	.
Cc1ccc(SCCNC(=O)/C=C/c2ccc(Cl)cc2)cc1	-1	0.11	-4	103	10	100	.	.	.
COc1ccc(-c2csc(N(CCCN(C)C)C(=O)c3ccc(F)cc3)n2)cc1	25*	.	1	111	-4	140*	124	11	102
CN(C)S(=O)(=O)c1ccc(N2CCCC2)c(C(=O)OCC(=O)NC2(C#N)CCCCC2)c1	.	.	0	.	0	.	.	.	.
COc1ccc(C2c3ccc4ccccc4c3Oc3ncn(CCCN(C)C)c(=N)c32)cc1 (stereo not drawn)	51*	.	35	111	2	202*	198	55	100
O=C1[C@H](Cc2ccccc2)NCC=CC[C@@H](c2ccc(Cl)cc2)N1Cc1ccc(Cl)cc1	.	.	13	.	-18	.	.	.	.
CC(=O)Nc1ccc(S(=O)(=O)N2CCN(c3nc(NC4CCCC4)c4ccccc4n3)CC2)cc1	18	0.12	10	101	14	163*	156	29	105
CC1=N/C(=C\c2ccc([N+](=O)[O-])cc2)C(=O)N1c1cc(Cl)ccc1C	-3	-0.74	-10	90	-5	52*[inhibitor]	81	-17	95
CC(C)(C)c1ccc(OCC(O)CN(CCO)CC(O)Cn2ccc3ccccc32)cc1 (stereo not drawn)	0	-1.2	10	133*	9	106	115	5	103
C=CCNC(=O)COC(=O)/C=C/c1cccs1	-3	-0.25	5	95	0	95	.	.	.
CCN(C(=O)COC(=O)CCC(=O)c1ccccc1)c1c(N)n(Cc2ccccc2)c(=O)[nH]c1=O	.	.	-2	.	2	.	.	.	.
Cc1ccc(C(=O)/C=C/c2ccc(-c3ccc(C)cc3)o2)cc1	0	-0.081	-18	101	19	89	.	.	.
NC(=O)CSc1nc2cc([N+](=O)[O-])ccc2n1-c1cccc(C(F)(F)F)c1	1	-0.79	0	133*	-5	109	106	4	106
Cc1ccc(N2CCN(C(=O)c3cc(COc4c(C)cccc4C)on3)CC2)c(C)c1	4	.	3	105	11	103	.	.	.
O=C(/C=C/c1ccc(S(=O)(=O)N2CCOCC2)cc1)NCc1ccccc1	-1	-0.61	-4	92	-10	104	.	.	.
COc1cc(/C=C(\NC(=O)c2ccccc2)C(=O)NCC(=O)O)c([N+](=O)[O-])cc1OC	0	0.8	1	132*	5	108	109	21	111
CC(=O)N1CCc2cc(S(=O)(=O)CCC(=O)N3CCC(C)CC3)ccc21	-8	.	-9	97	-8	95	.	.	.
CC(=O)Nc1cccc(C(=O)N2CCN(Cc3ccccc3)CC2)c1	-21	1.1	-3	-1.0*[inhibitor]	2	-1.0*[inhibitor]	107	3	105
SMILES	MEKK2 mut-MEK5	Dynein cargo inh	B2AR ag	MEKK3 PB1 HTS	ATG4B inh	MEKK2 WT-MEK5	MEKK2wt confirm	MEKK2mut-MEK5	MEKK3 confirm
COC(=O)C1=C(C)N(CC2CC2)C(=NCc2cccc(Cl)c2)N[C@H]1c1ccccc1	26*	.	13	103	2	125	132	14	107
COc1ccc(/C=N/NC(=O)CCn2nc(C)cc2C)cc1	30	-0.89	-4	133*	-8	112	96	-3	98
CCn1ccnc1CN(C)Cc1cn(-c2ccc(C)cc2)nc1-c1cccc(C)c1	-3	1.5	-11	107	-7	138*	124	11	103
O=C(Nc1ccccc1)c1ccc(NCc2cccnc2)c(S(=O)(=O)N2CCOCC2)c1	7	-0.38	-9	123*	-23	129	100	-4	97
COc1ccc(C(CCN2CCCC2)c2c(O)cc(OC)cc2OC)cc1 (stereo not drawn)	9	0.99	4	117	11	149*	158	31	108
CCOC(=O)Cc1csc(SCC(=O)Nc2oc(C)c3c(C)n[nH]c(=O)c23)n1	.	.	-4	.	-2	.	.	.	.
COc1ccc(/C=N/NC(=O)c2ccc(O)cc2)cc1CN1CCCc2ccccc21	24	-0.67	7	97	-2	44*[inhibitor]	88	-9	103
